Test results taken from ChEMBL document CHEMBL3616436, “Synthesis, cytotoxicity and antimicrobial activity of thiourea derivatives incorporating 3-(trifluoromethyl)phenyl moiety” (Eur J Med Chem, 2015).
In brackets after ≈: the same amount, converted by molar mass. Activity calls are given as the source filed them. No cut-off for these calls is given here.

Experiments:
Staphylococcus aureus [1] = assay: Antimicrobial activity against Staphylococcus aureus NCTC 4163 at 400 ug after 18 hrs by disc-diffusion method; assay type: functional; settings: NCTC 4163, 18 h, read-out: IZ
Summary of the method: (§1)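 Disc diffusion on Mueller-Hinton II agar per CLSI; 9 mm paper discs loaded with 400 µg compound from DMSO solution, dried, placed on agar; growth inhibition zone diameter read after 18 h at 35°C.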

[2] = system: Staphylococcus epidermidis; assay: Antimicrobial activity against Staphylococcus epidermidis ATCC 35984 after 18 hrs by twofold serial microdilution method; assay type: functional; settings: ATCC 35984, 18 h
CCRF-SB = assay: Cytotoxicity against human CCRF-SB cells after 96 hrs by MTT assay; assay type: functional
Summary of the method: (§2)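 Leukaemia/lymphoma lines seeded at 1×10^5 cells/ml in RPMI-1640 with 10% FCS and penicillin/streptomycin; incubated with serial dilutions at 37°C, 5% CO2; viability by MTT after 96 h; value is concentration reducing proliferation by 50%, with untreated controls undergoing at least three rounds of multiplication.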

[3] = Cytotoxicity against bovine MDBK cells assessed as cell viability after 48 to 96 hrs by MTT assay; assay type: cell-based, Bos taurus; settings: cattle
Staphylococcus aureus [4] = assay: Antimicrobial activity against Staphylococcus aureus ATCC 29213 at 400 ug after 18 hrs by disc-diffusion method; assay type: functional; settings: ATCC 29213, 18 h, read-out: IZ; summary of the method: as §1
Micrococcus luteus [5] = assay: Antimicrobial activity against Micrococcus luteus ATCC 10240 at 400 ug after 18 hrs by disc-diffusion method; assay type: functional; settings: ATCC 10240, 18 h, read-out: IZ; summary of the method: as §1
[6] = system: Staphylococcus epidermidis; assay: Antimicrobial activity against Staphylococcus epidermidis ATCC 12228 at 400 ug after 18 hrs by disc-diffusion method; assay type: functional; settings: ATCC 12228, 18 h, read-out: IZ; summary of the method: as §1
[7] = system: Human immunodeficiency virus 1; assay: Antiviral activity against HIV1 3B infected in human MT4 cells assessed as protection against virus-induced cytopathogenicity by MTT assay; assay type: functional, organism-based; settings: Human immunodeficiency virus 1, 3B
[8] = system: Mammalian orthoreovirus 1; assay: Antiviral activity against Reovirus type-1 ATCC VR-214 infected in BHK cells assessed as protection against virus-induced cytopathogenicity after 3 to 4 days by MTT assay; assay type: functional, cell-based; settings: Mammalian orthoreovirus 1, ATCC VR-214, BHK
Summary of the method: (§3)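 Cells seeded in 96-well plates (BHK 5x10^4, MDBK 3x10^4 cells/well), grown overnight to confluence, infected at m.o.i. 0.01 (BHK for Reo-1, MDBK for BVDV); serial compound dilutions in maintenance medium with 0.5% inactivated FBS added after 1 h; viability by MTT after 3–4 days at 37°C; EC50 for 50% protection by linear regression.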

Proteus vulgaris = assay: Antimicrobial activity against Proteus vulgaris NCTC 4635 at 400 ug after 18 hrs by disc-diffusion method; assay type: functional; summary of the method: as §1
Staphylococcus aureus [9] = assay: Antimicrobial activity against Staphylococcus aureus ATCC 25923 at 400 ug after 18 hrs by disc-diffusion method; assay type: functional; settings: ATCC 25923, 18 h, read-out: IZ; summary of the method: as §1
Bacillus subtilis = assay: Antimicrobial activity against Bacillus subtilis ATCC 6633 at 400 ug after 18 hrs by disc-diffusion method; assay type: functional; settings: ATCC 6633, 18 h, read-out: IZ; summary of the method: as §1
Yellow fever virus = assay: Antiviral activity against Yellow fever virus 17D infected in BHK cells assessed as protection against virus-induced cytopathogenicity after 3 to 4 days by MTT assay; assay type: functional, cell-based
[10] = system: Staphylococcus epidermidis; assay: Antimicrobial activity against Staphylococcus epidermidis ATCC 35984 at 400 ug after 18 hrs by disc-diffusion method; assay type: functional; settings: ATCC 35984, 18 h, read-out: IZ; summary of the method: as §1
[11] = Cytotoxicity against BHK cells assessed as cell viability after 48 to 96 hrs by MTT assay; assay type: cell-based, Mesocricetus auratus; settings: hamster
[12] = system: Mycobacterium tuberculosis; assay: Antimycobacterial activity against drug-sensitive Mycobacterium tuberculosis Spec. 192; assay type: functional
Summary of the method: (§4)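 Classical test-tube successive-dilution method in Youmans' modification of Proskauer and Beck liquid medium with 10% bovine serum. Inoculum came from 14-day cultures. DMSO stock was 10 mg/mL, diluted geometrically in medium. Tubes were incubated at 37 °C. Concentrations tested were 3.1, 6.2, 12.5, 25, 50 and 100 µg/ml. MIC is the minimum concentration inhibiting growth relative to compound-free tubes.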

Micrococcus luteus [13] = assay: Antimicrobial activity against Micrococcus luteus ATCC 9341 at 400 ug after 18 hrs by disc-diffusion method; assay type: functional; settings: ATCC 9341, 18 h, read-out: IZ; summary of the method: as §1
Staphylococcus aureus [14] = assay: Antimicrobial activity against Staphylococcus aureus ATCC 6538 at 400 ug after 18 hrs by disc-diffusion method; assay type: functional; settings: ATCC 6538, 18 h, read-out: IZ; summary of the method: as §1
Staphylococcus aureus [15] = assay: Antimicrobial activity against Staphylococcus aureus ATCC 29213 after 18 hrs by twofold serial microdilution method; assay type: functional; settings: ATCC 29213, 18 h
[16] = system: Vesicular stomatitis virus; assay: Antiviral activity against Vesicular stomatitis virus ATCC VR 1540 infected in African green monkey Vero 76 cells assessed as reduction of virus-plaque formation after 2 days by crystal violet staining; assay type: functional, organism-based; settings: ATCC VR 1540, Vero, 48 h
WIL2-NS = assay: Cytotoxicity against human WIL2-NS cells after 96 hrs by MTT assay; assay type: functional; summary of the method: as §2
[17] = Antiviral activity against Bovine viral diarrhea virus 1-NADL ATCC VR-534 infected in MDBK cells assessed as protection against virus-induced cytopathogenicity after 3 to 4 days by MTT assay; assay type: functional, cell-based; settings: Bovine viral diarrhea virus isolates and strains, ATCC VR-534, MDBK; summary of the method: as §3
Coxsackievirus B5 = assay: Antiviral activity against Human coxsackievirus B5 ATCC VR-29 infected in African green monkey Vero 76 cells assessed as reduction of virus-plaque formation after 3 days by crystal violet staining; assay type: functional, organism-based; settings: Enterovirus B, ATCC VR-29, Vero, 72 h
Summary of the method: (§5)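 Plaque reduction: Vero-76 at 2x10^5 cells/well grown to confluent monolayers, infected 2 h at 50–100 PFU/well; after removing unadsorbed virus, overlay of D-MEM, 1% inactivated FBS, 0.75% methylcellulose with or without serial compound dilutions; 3 days at 37°C, fixed and stained with crystal violet in 50% ethanol, plaques counted; EC50 by linear regression.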

[18] = system: Mycobacterium tuberculosis; assay: Antimycobacterial activity against Mycobacterium tuberculosis H37Rv ATCC 25618; assay type: functional; summary of the method: as §4
Poliovirus 1 = assay: Antiviral activity against Poliovirus type 1 ATCC VR-1562 infected in African green monkey Vero 76 cells assessed as reduction of virus-plaque formation after 2 days by crystal violet staining; assay type: functional, organism-based; settings: Enterovirus C, ATCC VR-1562, Vero, 48 h
[19] = system: Staphylococcus epidermidis; assay: Antimicrobial activity against Staphylococcus epidermidis ATCC 12228 after 18 hrs by twofold serial microdilution method; assay type: functional; settings: ATCC 12228, 18 h
[20] = Cytotoxicity against human MT4 cells; assay type: cell-based
CCRF-CEM = assay: Cytotoxicity against human CCRF-CEM cells after 96 hrs by MTT assay; assay type: functional; summary of the method: as §2
Vaccinia virus = assay: Antiviral activity against Human Vaccinia virus ATCC VR-1549 infected in African green monkey Vero 76 cells assessed as reduction of virus-plaque formation after 3 days by crystal violet staining; assay type: functional, organism-based; settings: Orthopoxvirus vaccinia, ATCC VR-1549, Vero, 72 h
Enterococcus hirae = assay: Antimicrobial activity against Enterococcus hirae ATCC 10541 at 400 ug after 18 hrs by disc-diffusion method; assay type: functional; summary of the method: as §1
Staphylococcus aureus [21] = assay: Antimicrobial activity against Staphylococcus aureus ATCC 25923 after 18 hrs by twofold serial microdilution method; assay type: functional; settings: ATCC 25923, 18 h
Human alphaherpesvirus 1 = assay: Antiviral activity against Human herpesvirus 1 KOS ATCC VR-1493 infected in African green monkey Vero 76 cells assessed as reduction of virus-plaque formation after 3 days by crystal violet staining; assay type: functional, organism-based; settings: Human alphaherpesvirus 1, KOS ATCC VR1493, Vero, 72 h; summary of the method: as §5
[22] = Cytotoxicity against African green monkey Vero 76 cells assessed as cell viability after 48 to 96 hrs by crystal violet staining; assay type: cell-based; settings: chlorocebus sabaeus
Bacillus cereus = assay: Antimicrobial activity against Bacillus cereus ATCC 11778 at 400 ug after 18 hrs by disc-diffusion method; assay type: functional; settings: ATCC 11778, 18 h, read-out: IZ; summary of the method: as §1
Staphylococcus aureus [23] = assay: Antimicrobial activity against Staphylococcus aureus NCTC 4163 after 18 hrs by twofold serial microdilution method; assay type: functional; settings: NCTC 4163, 18 h
Staphylococcus aureus [24] = assay: Antimicrobial activity against Staphylococcus aureus ATCC 6538 after 18 hrs by twofold serial microdilution method; assay type: functional; settings: ATCC 6538, 18 h
Enterococcus faecalis = assay: Antimicrobial activity against Enterococcus faecalis ATCC 29212 at 400 ug after 18 hrs by disc-diffusion method; assay type: functional; settings: ATCC 29212, 18 h, read-out: IZ; summary of the method: as §1

FC(F)(F)c1cccc(NC(=S)Nc2cccc(Cl)c2)c1
zone of inhibition at 400 µg/disc (Staphylococcus aureus [1]): 29 mm
MIC [2]: 64 µg/mL (≈ 193 µM)
CC50 (CCRF-SB): 9.6 µM
CC50 [3]: 19 µM
zone of inhibition at 400 µg/disc (Staphylococcus aureus [4]): 27 mm
zone of inhibition at 400 µg/disc (Micrococcus luteus [5]): 27 mm
zone of inhibition at 400 µg/disc [6]: 28 mm
EC50 [7]: > 10 µM
EC50 [8]: > 9.5 µM
inhibition zone (IZ) (Proteus vulgaris): inactive
zone of inhibition at 400 µg/disc (Staphylococcus aureus [9]): 27 mm
zone of inhibition at 400 µg/disc (Bacillus subtilis): 26 mm
EC50 (Yellow fever virus): > 9.5 µM
zone of inhibition at 400 µg/disc [10]: 26 mm
CC50 [11]: 9.5 µM
MIC [12]: 100 µg/mL (≈ 302 µM)
zone of inhibition at 400 µg/disc (Micrococcus luteus [13]): 30 mm
zone of inhibition at 400 µg/disc (Staphylococcus aureus [14]): 29 mm
MIC (Staphylococcus aureus [15]): 32 µg/mL (≈ 96.7 µM)
EC50 [16]: > 20 µM
CC50 (WIL2-NS): 11 µM
EC50 [17]: > 19 µM
EC50 (Coxsackievirus B5): > 20 µM
MIC [18]: 100 µg/mL (≈ 302 µM)
EC50 (Poliovirus 1): > 20 µM
MIC [19]: 32 µg/mL (≈ 96.7 µM)
CC50 [20]: 10 µM
CC50 (CCRF-CEM): 9.1 µM
EC50 (Vaccinia virus): > 20 µM
inhibition zone (IZ) (Enterococcus hirae): inactive
MIC (Staphylococcus aureus [21]): 32 µg/mL (≈ 96.7 µM)
EC50 (Human alphaherpesvirus 1): > 20 µM
CC50 [22]: 20 µM
zone of inhibition at 400 µg/disc (Bacillus cereus): 23 mm
MIC (Staphylococcus aureus [23]): 32 µg/mL (≈ 96.7 µM)
MIC (Staphylococcus aureus [24]): 32 µg/mL (≈ 96.7 µM)
zone of inhibition at 400 µg/disc (Enterococcus faecalis): 20 mm
